Results published in ChEMBL document CHEMBL1145619, “Conformation-activity relationship on novel 4-pyridylmethylthio derivatives with antiangiogenic activity” (Bioorg Med Chem Lett, 2008).

What was measured:
HUVEC = experiment: Antiproliferative activity against VEGF-induced HUVEC cells; assay type: functional, cell-based; details: Homo sapiens
[1] = target: T1, Vascular endothelial growth factor receptor 2 (Homo sapiens, UniProt P35968); experiment: Inhibition of KDR by ELISA
How it was run: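 KDR kinase activity measured with a commercial kinase assay development kit by ELISA. The read-out is the phosphorylation level of a biotinylated peptide containing Tyr in its sequence.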

[2] = target: T1, Vascular endothelial growth factor receptor 2; experiment: Inhibition of KDR at 10 uM by ELISA
How it was run: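 KDR kinase activity measured with a commercial kinase assay development kit by ELISA. The read-out is the phosphorylation level of a biotinylated peptide containing Tyr in its sequence. The table gives IC50 values, and gives percent inhibition at 10 µM where the IC50 exceeded the range.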

T1 sequence (P35968 whole entry): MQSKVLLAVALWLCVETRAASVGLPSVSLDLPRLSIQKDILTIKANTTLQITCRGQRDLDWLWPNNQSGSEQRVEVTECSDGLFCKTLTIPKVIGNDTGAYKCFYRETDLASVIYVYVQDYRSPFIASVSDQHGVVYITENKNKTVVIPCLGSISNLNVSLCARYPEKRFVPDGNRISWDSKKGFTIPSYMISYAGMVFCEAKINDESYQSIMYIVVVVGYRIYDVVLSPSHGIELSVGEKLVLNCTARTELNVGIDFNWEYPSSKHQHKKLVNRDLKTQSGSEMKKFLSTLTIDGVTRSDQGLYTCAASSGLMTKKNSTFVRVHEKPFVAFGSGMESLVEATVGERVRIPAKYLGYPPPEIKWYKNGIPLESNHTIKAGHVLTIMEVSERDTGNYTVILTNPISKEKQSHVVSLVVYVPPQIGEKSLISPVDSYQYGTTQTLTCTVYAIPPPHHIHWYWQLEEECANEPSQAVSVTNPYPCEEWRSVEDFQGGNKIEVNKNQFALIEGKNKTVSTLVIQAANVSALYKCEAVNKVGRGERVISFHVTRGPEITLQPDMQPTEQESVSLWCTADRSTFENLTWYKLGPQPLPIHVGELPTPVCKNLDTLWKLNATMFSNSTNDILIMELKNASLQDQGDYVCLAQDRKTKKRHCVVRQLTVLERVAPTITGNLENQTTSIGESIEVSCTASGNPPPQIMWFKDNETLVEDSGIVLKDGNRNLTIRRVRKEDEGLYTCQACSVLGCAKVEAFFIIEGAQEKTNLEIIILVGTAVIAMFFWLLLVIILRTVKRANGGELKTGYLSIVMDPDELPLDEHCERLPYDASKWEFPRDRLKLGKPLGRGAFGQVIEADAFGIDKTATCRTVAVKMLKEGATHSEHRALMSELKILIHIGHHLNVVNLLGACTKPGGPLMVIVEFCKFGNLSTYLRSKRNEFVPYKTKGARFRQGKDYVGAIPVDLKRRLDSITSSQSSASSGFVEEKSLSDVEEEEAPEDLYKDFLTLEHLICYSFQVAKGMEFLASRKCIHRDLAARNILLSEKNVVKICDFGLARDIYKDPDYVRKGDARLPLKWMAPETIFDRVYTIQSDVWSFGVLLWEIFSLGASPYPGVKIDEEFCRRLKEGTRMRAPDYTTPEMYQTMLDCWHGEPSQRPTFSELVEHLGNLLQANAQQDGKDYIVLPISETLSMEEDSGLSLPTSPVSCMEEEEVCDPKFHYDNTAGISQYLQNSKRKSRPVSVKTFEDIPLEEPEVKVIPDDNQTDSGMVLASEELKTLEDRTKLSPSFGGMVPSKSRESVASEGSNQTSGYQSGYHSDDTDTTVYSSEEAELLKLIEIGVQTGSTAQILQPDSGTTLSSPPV

| SMILES | IC50 (HUVEC) | IC50 [1] | inhibition [2] |
| --- | --- | --- | --- |
| Clc1ccc(Nc2nnc(Cc3ccncc3)c3ccccc23)cc1 | 6 nM |  |  |
| O=C(Nc1ccc(Cl)cc1)c1cccnc1SCc1ccncc1 |  | 26 nM |  |
| O=C(Nc1ccc(Cl)cc1)c1ccccc1SCc1ccncc1 |  | 46 nM |  |
| O=C(Nc1ccc(Cl)cc1)c1ccccc1OCc1ccncc1 | > 2000 nM | > 1000 nM | 54% |
| S=C(Nc1ccc(Cl)cc1)c1ccccc1OCc1ccncc1 |  | > 1000 nM | 0% |
